Experimental data: ChEMBL document CHEMBL3351530, “Analysis of subpocket selectivity and identification of potent selective inhibitors for matriptase and matriptase-2” (J Med Chem, 2014)

How the values were obtained:
[1] = biological target: T1, Suppressor of tumorigenicity 14 protein (Homo sapiens, UniProt Q9Y5Y6); assay: Inhibition of human recombinant matriptase using Boc-Gln-Ala-Arg-AMC as substrate by microplate reader analysis
T1 sequence (Q9Y5Y6 whole entry): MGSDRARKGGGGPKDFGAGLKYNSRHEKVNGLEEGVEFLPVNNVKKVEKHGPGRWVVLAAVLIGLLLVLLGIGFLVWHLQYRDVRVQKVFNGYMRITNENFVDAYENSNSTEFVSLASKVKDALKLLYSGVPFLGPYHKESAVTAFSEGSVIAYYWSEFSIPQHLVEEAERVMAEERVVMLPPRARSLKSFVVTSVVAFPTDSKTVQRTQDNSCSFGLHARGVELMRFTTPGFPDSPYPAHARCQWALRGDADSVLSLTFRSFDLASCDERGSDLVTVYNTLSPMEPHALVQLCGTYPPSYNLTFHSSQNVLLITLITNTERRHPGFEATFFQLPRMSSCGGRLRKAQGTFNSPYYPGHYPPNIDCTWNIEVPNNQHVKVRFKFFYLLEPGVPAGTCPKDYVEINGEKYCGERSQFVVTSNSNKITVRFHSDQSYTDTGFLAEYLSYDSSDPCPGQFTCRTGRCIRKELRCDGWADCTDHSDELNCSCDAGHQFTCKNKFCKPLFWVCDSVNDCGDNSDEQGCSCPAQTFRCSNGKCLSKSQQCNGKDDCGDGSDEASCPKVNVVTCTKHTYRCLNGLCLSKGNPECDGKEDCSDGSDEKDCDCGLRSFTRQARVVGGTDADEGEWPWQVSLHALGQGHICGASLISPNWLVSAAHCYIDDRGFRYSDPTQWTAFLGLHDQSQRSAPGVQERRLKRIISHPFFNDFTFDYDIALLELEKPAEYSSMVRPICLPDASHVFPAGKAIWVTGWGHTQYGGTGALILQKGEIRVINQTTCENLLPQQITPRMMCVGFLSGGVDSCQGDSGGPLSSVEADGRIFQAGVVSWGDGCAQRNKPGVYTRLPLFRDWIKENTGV
Summary of the method: (§1)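 Recombinant human matriptase (aa 596−[…]) or matriptase-2 (aa 78−811), active-site titrated with MUGB; 1 nM enzyme at room temperature in 50 mM Tris-HCl, 15 mM NaCl, pH 7.4. AMC release read at 360/441 nm. If inhibition occurred at I/E = 10, Ki came from a Morrison fit; otherwise from substrate-velocity curves fitted to the best reversible model. At least 3 runs in duplicate, mean ± SD.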

Homo sapiens [2] = species on record: Homo sapiens; assay: Selectivity ratio of Ki for human recombinant matriptase-2 to Ki for human recombinant matriptase
[3] = biological target: T2, Transmembrane protease serine 6 (Homo sapiens, UniProt Q8IU80); assay: Inhibition of human recombinant matriptase-2 using Boc-Gln-Ala-Arg-AMC as substrate by microplate reader analysis; summary of the method: as §1
T2 sequence (Q8IU80 whole entry): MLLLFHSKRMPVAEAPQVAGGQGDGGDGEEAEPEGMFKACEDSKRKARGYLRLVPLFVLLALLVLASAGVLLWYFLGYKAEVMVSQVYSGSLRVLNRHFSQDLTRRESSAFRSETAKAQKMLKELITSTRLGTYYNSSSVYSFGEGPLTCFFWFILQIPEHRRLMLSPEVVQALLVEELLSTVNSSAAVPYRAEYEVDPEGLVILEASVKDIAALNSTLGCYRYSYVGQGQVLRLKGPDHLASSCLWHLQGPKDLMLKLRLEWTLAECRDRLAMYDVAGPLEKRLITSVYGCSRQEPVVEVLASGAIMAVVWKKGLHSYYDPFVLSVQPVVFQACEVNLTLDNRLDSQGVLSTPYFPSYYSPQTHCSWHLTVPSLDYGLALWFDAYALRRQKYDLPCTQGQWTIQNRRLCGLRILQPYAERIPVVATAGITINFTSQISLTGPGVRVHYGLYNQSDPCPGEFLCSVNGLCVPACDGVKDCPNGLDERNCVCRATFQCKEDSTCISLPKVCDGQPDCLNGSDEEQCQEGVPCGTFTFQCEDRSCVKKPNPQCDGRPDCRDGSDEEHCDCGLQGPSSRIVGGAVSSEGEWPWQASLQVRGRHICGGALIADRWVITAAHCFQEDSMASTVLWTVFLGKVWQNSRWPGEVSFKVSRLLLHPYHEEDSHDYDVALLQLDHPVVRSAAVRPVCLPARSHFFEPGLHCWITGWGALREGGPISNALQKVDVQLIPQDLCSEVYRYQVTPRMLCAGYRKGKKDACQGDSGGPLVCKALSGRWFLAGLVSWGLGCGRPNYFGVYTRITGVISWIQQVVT

Homo sapiens [4] = species on record: Homo sapiens; assay: Selectivity ratio of Ki for human recombinant matriptase to Ki for human recombinant matriptase-2

SMILES | Ki [1] [nM] | Ratio Ki (Homo sapiens [2]) | Ki [3] [nM] | Ratio Ki (Homo sapiens [4])
CC(C)C[C@H](NC(=O)[C@@H](N)CCCNC(=N)N)C(=O)N[C@@H](CO)C(=O)N[C@@H](CCCNC(=N)N)C(=O)c1nc2ccccc2s1 | 1.4 | 1.79 | 2.48 | –
N=C(N)NCCC[C@H](NC(=O)[C@@H]1CCCN1C(=O)[C@H](CC(N)=O)NC(=O)[C@@H](N)CCCNC(=N)N)C(=O)c1nc2ccccc2s1 | 0.91 | 49 | 47.8 | –
C[C@H](NC(=O)[C@H](CCCCN)NC(=O)[C@@H](N)Cc1ccc(O)cc1)C(=O)N[C@@H](CCCNC(=N)N)C(=O)c1nc2ccccc2s1 | 0.89 | 23 | 20.8 | –
N=C(N)NCCC[C@H](NC(=O)[C@@H](N)Cc1c[nH]c2ccccc12)C(=O)N[C@@H](CCC(=O)O)C(=O)N[C@@H](CCCNC(=N)N)C(=O)c1nc2ccccc2s1 | 14.7 | 3 | 46.8 | –
CC(C)[C@H](NC(=O)[C@H](Cc1ccc(O)cc1)NC(=O)[C@@H](N)Cc1ccc(O)cc1)C(=O)N[C@@H](CCCNC(=N)N)C(=O)c1nc2ccccc2s1 | 31.5 | 0.08 | 2.56 | 13
C[C@H](NC(=O)[C@H](CC(N)=O)NC(=O)[C@@H](N)CCCCN)C(=O)N[C@@H](CCCNC(=N)N)C(=O)c1nc2ccccc2s1 | 0.45 | 62 | 24.8 | –
CC(C)C[C@H](N)C(=O)N[C@@H](Cc1c[nH]c2ccccc12)C(=O)N[C@@H](Cc1c[nH]c2ccccc12)C(=O)N[C@@H](CCCNC(=N)N)C(=O)c1nc2ccccc2s1 | 3.22 | 0.63 | 1.98 | 2
N=C(N)NCCC[C@H](NC(=O)[C@H](Cc1ccc(O)cc1)NC(=O)[C@H](CS)NC(=O)[C@@H](N)Cc1c[nH]c2ccccc12)C(=O)c1nc2ccccc2s1 | 7.98 | 0.13 | 1.03 | 8
C[C@H](NC(=O)[C@H](CCCNC(=N)N)NC(=O)[C@@H](N)CCCNC(=N)N)C(=O)N[C@@H](CCCNC(=N)N)C(=O)c1nc2ccccc2s1 | 0.72 | 22 | 15.4 | –
N=C(N)NCCC[C@H](NC(=O)[C@H](Cc1ccccc1)NC(=O)[C@H](CCC(N)=O)NC(=O)[C@@H](N)CCCNC(=N)N)C(=O)c1nc2ccccc2s1 | 0.23 | 6 | 1.4 | –

Stronger by Ki [1], values ahead:

Ki [1] [nM] | Ratio Ki (Homo sapiens [2]) | Ki [3] [nM] | Ratio Ki (Homo sapiens [4]) | SMILES
0.18 | 4 | 0.74 | – | N=C(N)NCCC[C@H](NC(=O)[C@H](Cc1ccc(O)cc1)NC(=O)[C@H](CCC(N)=O)NC(=O)[C@@H](N)CCCNC(=N)N)C(=O)c1nc2ccccc2s1
0.15 | 90 | 13.5 | – | CC(C)C[C@H](N)C(=O)N[C@@H](CCC(N)=O)C(=O)N[C@@H](C)C(=O)N[C@@H](CCCNC(=N)N)C(=O)c1nc2ccccc2s1
0.14 | 45 | 6.3 | – | C[C@H](NC(=O)[C@H](Cc1ccc(O)cc1)NC(=O)[C@@H](N)CCCNC(=N)N)C(=O)N[C@@H](CCCNC(=N)N)C(=O)c1nc2ccccc2s1
0.092 | 378 | 34.8 | – | C[C@H](NC(=O)[C@H](CCC(N)=O)NC(=O)[C@@H](N)CO)C(=O)N[C@@H](CCCNC(=N)N)C(=O)c1nc2ccccc2s1
0.061 | 128 | 7.8 | – | N=C(N)NCCC[C@H](NC(=O)[C@@H]1CCCN1C(=O)[C@H](CCC(N)=O)NC(=O)[C@@H](N)CCCNC(=N)N)C(=O)c1nc2ccccc2s1
